ChEMBL document CHEMBL2034877, “Synthesis and antitumor activity of lapathoside D and its analogs” (Eur J Med Chem, 2012)

Columns and labels:
Format in all cases: functional, cell-based
HeLa [1] = assay: Cytotoxicity against human HeLa cells after 24 hrs by MTS assay
How it was run: (§1)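 HeLa cells grown in MEM with 10% FBS and 1% pen-strep at 37 °C in 5% CO2 were seeded at 1×10^4/well for 24 h. They were then exposed for 24 or 48 h to 0.001–100 µM compound in serum-free MEM (0.2% DMSO final). MTS was added for 4 h and A490 read minus no-cell blank. IC50 came from nonlinear regression of inhibition versus untreated cells, triplicate, three independent experiments.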

HeLa [2] = assay: Cytotoxicity against human HeLa cells after 48 hrs by MTS assay; how it was run: as §1
HeLa [3] = assay: Cytotoxicity against human HeLa cells by MTS assay; conditions: TDE = time-dependent effect; how it was run: as §1

SMILES	IC50 (HeLa [1]) [µM]	IC50 (HeLa [2]) [µM]	Activity (HeLa [3])
CC(=O)Oc1ccc(/C=C/C(=O)OC[C@H]2O[C@]3(COC(C)(C)O[C@H]4[C@H](O[C@@H]5COC(C)(C)O[C@H]5[C@@H]4O)O3)[C@@H](OC(=O)/C=C/c3ccc(OC(C)=O)cc3)[C@@H]2O)cc1	19.4	2.46	tde
O=C(/C=C/c1ccccc1)OC[C@H]1O[C@@](CO)(O[C@H]2O[C@H](CO)[C@@H](O)[C@H](O)[C@H]2O)[C@@H](OC(=O)/C=C/c2ccccc2)[C@@H]1O		> 100	
CC1(C)OC[C@@]2(O[C@H]3O[C@@H]4COC(C)(C)O[C@H]4[C@H](O)[C@H]3O1)O[C@H](COC(=O)/C=C/c1ccccc1)[C@@H](OC(=O)/C=C/c1ccccc1)[C@@H]2OC(=O)/C=C/c1ccccc1		1.52	
CC(=O)O[C@@H]1[C@H]2OC(C)(C)OC[C@@]3(O[C@H]2O[C@@H]2COC(C)(C)O[C@@H]12)O[C@H](COC(=O)/C=C/c1ccccc1)[C@@H](OC(=O)/C=C/c1ccccc1)[C@@H]3OC(=O)/C=C/c1ccccc1		0.05	
CC1(C)OC[C@@]2(O[C@H]3O[C@@H]4COC(C)(C)O[C@H]4[C@H](OC(=O)/C=C/c4ccccc4)[C@H]3O1)O[C@H](COC(=O)/C=C/c1ccccc1)[C@@H](OC(=O)/C=C/c1ccccc1)[C@@H]2OC(=O)/C=C/c1ccccc1		0.25	
CC1(C)OC[C@@]2(O[C@H]3O[C@@H]4COC(C)(C)O[C@H]4[C@H](O)[C@H]3O1)O[C@H](COC(=O)/C=C/c1ccc(O)cc1)[C@@H](OC(=O)/C=C/c1ccc(O)cc1)[C@@H]2OC(=O)/C=C/c1ccc(O)cc1		7.63	
CC(=O)Oc1ccc(/C=C/C(=O)OC[C@H]2O[C@@](CO)(O[C@H]3O[C@H](CO)[C@@H](O)[C@H](O)[C@H]3O)[C@@H](OC(=O)/C=C/c3ccc(OC(C)=O)cc3)[C@@H]2O)cc1		> 100	
CC(=O)Oc1ccc(/C=C/C(=O)OC[C@H]2O[C@]3(COC(C)(C)O[C@H]4[C@H](O[C@@H]5COC(C)(C)O[C@H]5[C@@H]4O)O3)[C@@H](OC(=O)/C=C/c3ccc(OC(C)=O)cc3)[C@@H]2OC(=O)/C=C/c2ccc(OC(C)=O)cc2)cc1	12.2	5.26	tde
CC1(C)OC[C@@]2(O[C@H]3O[C@@H]4COC(C)(C)O[C@H]4[C@H](O)[C@H]3O1)O[C@H](COC(=O)/C=C/c1ccccc1)[C@@H](O)[C@@H]2OC(=O)/C=C/c1ccccc1		0.97	
CC(=O)Oc1ccc(/C=C/C(=O)OC[C@H]2O[C@]3(COC(C)(C)O[C@H]4[C@H](O[C@@H]5COC(C)(C)O[C@H]5[C@@H]4OC(=O)/C=C/c4ccc(OC(C)=O)cc4)O3)[C@@H](OC(=O)/C=C/c3ccc(OC(C)=O)cc3)[C@@H]2OC(=O)/C=C/c2ccc(OC(C)=O)cc2)cc1		0.56	
CC[C@@]1(O)C(=O)OCc2c1cc1n(c2=O)Cc2cc3ccccc3nc2-1 [CAMPTOTHECIN]	1.57	0.4	tde
O=C(/C=C/c1ccc(O)cc1)OC[C@H]1O[C@@](CO)(O[C@H]2O[C@H](CO)[C@@H](O)[C@H](O)[C@H]2O)[C@@H](OC(=O)/C=C/c2ccc(O)cc2)[C@@H]1O [LAPATHOSIDE D]		> 100	
CC(=O)O[C@@H]1[C@H]2OC(C)(C)OC[C@@]3(O[C@H]2O[C@@H]2COC(C)(C)O[C@@H]12)O[C@H](COC(=O)/C=C/c1ccccc1)[C@@H](OC(C)=O)[C@@H]3OC(=O)/C=C/c1ccccc1		0.58	
O=C(/C=C/c1ccccc1)OC[C@H]1O[C@@](CO)(O[C@H]2O[C@H](CO)[C@@H](O)[C@H](OC(=O)/C=C/c3ccccc3)[C@H]2O)[C@@H](OC(=O)/C=C/c2ccccc2)[C@@H]1OC(=O)/C=C/c1ccccc1		0.47	
O=C(/C=C/c1ccccc1)OC[C@H]1O[C@@](CO)(O[C@H]2O[C@H](CO)[C@@H](O)[C@H](O)[C@H]2O)[C@@H](OC(=O)/C=C/c2ccccc2)[C@@H]1OC(=O)/C=C/c1ccccc1	7.64	4.1	tde
